Holding throughout (format): functional
The subject of assay [1] is Periplaneta americana. Description: Insecticidal activity against second-instar nymph Periplaneta americana (American cockroach) assessed as mortality at 5 ug applied on thoracic tergite at 25 +/- 0.5 degC and 75 +/- 5 % RH with food for 24 hr. Summed up:
(§1)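 Topical contact assay. Dose was expressed per mg of insect body weight: 5 μg/mg for P. americana, 10 µg/mg for A. monuste orseis, and 50 μg/mg for A. obtectus and S. zeamais. The acetone control received solvent only. Insects were held in Petri dishes in an incubator with a 12 h photoperiod. Dead and motionless insects were both counted as dead. Mean percent mortality was compared by Tukey test at the 0.05 level.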

Assay [2] deals with Ascia monuste. Description: Insecticidal activity against Ascia monuste orseis assessed as mortality at 10 ug applied on thoracic tergite at 25 +/- 0.5 degC and 75 +/- 5 % RH with food for 12 hr. An outline of the steps:
as §1

The test system of assay [3] is Ascia monuste. Nature of the assay: Insecticidal activity against Ascia monuste orseis assessed as mortality at 10 ug applied on thoracic tergite at 25 +/- 0.5 degC and 75 +/- 5 % RH with food for 24 hr. Summed up: as §1
The subject of assay [4] is Periplaneta americana. Nature of the assay: Insecticidal activity against second-instar nymph Periplaneta americana (American cockroach) assessed as mortality at 5 ug applied on thoracic tergite at 25 +/- 0.5 degC and 75 +/- 5 % RH with food for 12 hr. An outline of the steps: as §1
Assay [5] relates to Sitophilus zeamais. Description: Insecticidal activity against Sitophilus zeamais assessed as mortality at 50 ug applied on thoracic tergite at 25 +/- 0.5 degC and 75 +/- 5 % RH without food for 12 hr. Summed up:
as §1

For assay [6], the system named is Sitophilus zeamais. Nature of the assay: Insecticidal activity against Sitophilus zeamais assessed as mortality at 50 ug applied on thoracic tergite at 25 +/- 0.5 degC and 75 +/- 5 % RH without food for 24 hr. An outline of the steps: as §1
Assay [7] deals with Acanthoscelides obtectus. Nature of the assay: Insecticidal activity against Acanthoscelides obtectus assessed as mortality at 50 ug applied on thoracic tergite at 25 +/- 0.5 degC and 75 +/- 5 % RH without food for 12 hr. Summed up:
as §1

Assay [8] deals with Acanthoscelides obtectus. Nature of the assay: Insecticidal activity against Acanthoscelides obtectus assessed as mortality at 50 ug applied on thoracic tergite at 25 +/- 0.5 degC and 75 +/- 5 % RH without food for 24 hr. Summed up: as §1

Broadly, the mortality is the percentage killed.

For the compound `CC1(C)C2COC(=O)C21` (stereo not given), the mortality in assay [1] is on record as 100%; in assay [2] it was 100%; in assay [3], 100%; in assay [4] it was 100%; in assay [5], 85%; in assay [6], 90%. Moreover, the mortality in assay [7] and in assay [8] was 100% throughout.

Consider `CC1(C)C(C=C(Cl)Cl)C1C(=O)OCc1cccc(Oc2ccccc2)c1` (stereo not given) [PERMETHRIN], for which the mortality in assay [1] is 97.5%; in assay [2], 100%; in assay [3], 100%; in assay [4] it was 87.5%; in assay [5] it was 85.5%; in assay [6], 90%. Moreover, the mortality in assay [7] and in assay [8] was 100% throughout.

On to `COC(=O)[C@H]1[C@H](C=Cc2ccccc2Cl)C1(C)C` (mixture of isomers), for which the mortality is recorded as 67% in assay [1]; 100% in assay [2]; 100% in assay [3]; 67% in assay [4]; 82.5% in assay [5]; 90% in assay [6]. Moreover, the mortality in assay [7] and in assay [8] was 97.5% each time.

In the case of `COC(=O)[C@H]1[C@H](C=Cc2c(F)c(F)c(F)c(F)c2F)C1(C)C`, the mortality in assay [1] came to 100%; in assay [2], 100%; in assay [3], 100%; in assay [4] it was 100%; in assay [5], 97.5%; in assay [6] it was 100%. In addition, the mortality in assay [7] and in assay [8] was 100% throughout.

`COC(=O)[C@H]1[C@H](C=O)C1(C)C`: the mortality in assay [1] is recorded as 96%; in assay [2], 27.5%; in assay [3], 47.5%; in assay [4] it was 79.33%; in assay [5] it was 45%; in assay [6], 47.5%. In addition, the mortality in assay [7] and in assay [8] was 100% each time.

Consider `COC(=O)[C@H]1[C@H](C=Cc2cccc(OC)c2)C1(C)C`, for which the mortality in assay [2] amounted to 75%; in assay [3], 95%; in assay [4] it was 92%; in assay [5], 92.5%; in assay [6] it was 97.5%; in assay [7], 82.5%. The mortality in assay [8] amounted to 92.5%.

On to `CCOc1ccc(C=C[C@H]2[C@H](C(=O)OC)C2(C)C)cc1`, for which the mortality came out at 75% in assay [2]; 92.5% in assay [3]; 75% in assay [4]; 97.5% in assay [5]; 100% in assay [6]; 97.5% in assay [7]. In assay [8], the mortality worked out at 97.5%.

For the compound `COC(=O)[C@@H]1[C@@H](C=O)C1(C)C`, the mortality in assay [1] stood at 71%; in assay [2], 50%; in assay [3], 67.5%; in assay [4], 67%; in assay [5], 42.5%; in assay [6], 45%. The mortality amounted to 90% in assay [7] and 97.5% in assay [8].

For the compound `COC(=O)[C@H]1[C@H](C=Cc2ccccc2OC)C1(C)C`, the mortality came to 100% in assay [1]; 62.5% in assay [2]; 95% in assay [3]; 100% in assay [4]; 95% in assay [5]; 95% in assay [6]. In addition, the mortality stood at 87.5% in assay [7] and 95% in assay [8].

For the origin of these results see ChEMBL document CHEMBL3044705, “Synthesis and insecticidal activity of an oxabicyclolactone and novel pyrethroids” (2012).
